These results are taken from PubChem BioAssay AID492974 (The Scripps Research Institute Molecular Screening Center, 2010).

In the assay the target is Aspartyl aminopeptidase (Plasmodium falciparum (isolate 3D7)) (UniProt Q8I2J3). In words: recombinant PfM18AAP inhibitors, late-stage follow-up, biochemical, fluorescence, powder samples, assay provider (AID 492974). As to conditions: H-Glu-NHMec fluorogenic substrate, at 5 µM, active compounds read high. The method in brief: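 Assay system: recombinant PfM18AAP enzyme; reagent: H-Glu-NHMec at 50 µM; doses: single compound dose of 5 µM final; times: 10 min compound–enzyme preincubation, then 30 min kinetic read; signal: fluorescence, ex 370 nm / em 460 nm; benchmarks: uninhibited enzyme wells as high, enzyme-free wells as low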
Chain of Aspartyl aminopeptidase (Plasmodium falciparum (isolate 3D7)) (Q8I2J3 whole entry, looked up): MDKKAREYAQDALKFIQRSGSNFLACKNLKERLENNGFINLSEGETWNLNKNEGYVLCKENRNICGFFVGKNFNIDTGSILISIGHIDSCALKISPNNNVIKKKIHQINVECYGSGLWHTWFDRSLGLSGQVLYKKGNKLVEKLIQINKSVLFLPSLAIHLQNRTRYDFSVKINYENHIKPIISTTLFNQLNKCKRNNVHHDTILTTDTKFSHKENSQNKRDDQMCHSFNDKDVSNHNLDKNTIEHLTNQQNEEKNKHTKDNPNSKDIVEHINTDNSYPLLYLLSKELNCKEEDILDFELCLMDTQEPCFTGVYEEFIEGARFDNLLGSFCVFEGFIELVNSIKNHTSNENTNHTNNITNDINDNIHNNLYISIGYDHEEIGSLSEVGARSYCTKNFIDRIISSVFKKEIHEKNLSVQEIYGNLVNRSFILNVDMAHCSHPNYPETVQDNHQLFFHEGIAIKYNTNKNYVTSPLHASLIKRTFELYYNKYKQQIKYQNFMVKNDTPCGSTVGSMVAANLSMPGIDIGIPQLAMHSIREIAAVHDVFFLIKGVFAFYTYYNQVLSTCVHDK

Calls of active or inactive are those of the source.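 The calls were made as follows: active = inhibition of the enzyme above 50%; inactive = the rest.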

As usually defined, the inhibition is the relative decrease from the control value, in per cent. Consider `O=c1[nH]c(=S)[nH]c(O)c1/C=C1\C=c2ccccc2=N1`, for which the inhibition was 42% (inactive).

Regarding `O=C(CNC(=O)c1ccccc1)NCCc1ccc(O)c(O)c1`, the inhibition was 50%.

For the molecule `NCCc1ccc(O)c(O)c1`, the inhibition is 40% (inactive).

Turning to `Oc1ccc(/C=C/c2cc(O)cc(O)c2)cc1`, the inhibition was 50%.

Take `Oc1ccc(-c2csc(-c3ccccc3)n2)cc1O`: the inhibition was 90%.

For the molecule `O=C(NC(=S)Nn1cnnc1)c1ccccc1Br`, the inhibition was 15% (inactive).

As for `Cc1cccc(NC(=S)Nn2cnnc2)c1C`, the inhibition is 13% (inactive).

In the case of `Nc1nncn1C(=O)CCCOc1ccc(Cl)cc1Cl`, the inhibition was 0% (inactive).

As to `S=C(Nc1cc(Cl)ccc1Cl)Nn1cnnc1`, the inhibition was 24% (inactive).

Consider `Cc1c(Cl)cccc1NC(=O)Nn1cnnc1`, for which the inhibition is 10% (inactive).

With `O=c1c2c([N+](=O)[O-])cc([N+](=O)[O-])cc2sn1Cc1ccccc1`, the inhibition was 44% (inactive).

Consider `COc1cc(Br)cc(/C=N/c2ncn[nH]2)c1O`, for which the inhibition is 0% (inactive).

With `O=C(O)c1ccc(O)c(O)c1`, the inhibition was 21% (inactive).

On to `O=C(CSc1ncn[nH]1)Nc1nc(-c2ccccc2)ns1`, for which the inhibition is 7% (inactive).

Take `COc1ccc(C(=O)n2cnnc2N)cc1`: the inhibition was 4% (inactive).

Take `O=C(Nc1ccc(Cl)c(Cl)c1)Nn1cnnc1`: the inhibition is 63%.

On to `O=C(Nc1cccc(C(F)(F)F)c1)Nn1cnnc1`, for which the inhibition is 27% (inactive).

For `CCN(CC)S(=O)(=O)c1ccc(C(=O)Nn2cnnc2)cc1`, the inhibition is 26% (inactive).

As for `CCC(C)c1ccc(O)c(N)c1` (stereo unspecified), the inhibition is 65%.

On to `COC(=O)CN(n1cnnc1)S(=O)(=O)c1ccc(C)cc1`, for which the inhibition was 0% (inactive).

For the molecule `Cc1ccc(Cl)cc1NC(=O)Nn1cnnc1`, the inhibition is 35% (inactive).

With `COc1cccc(-c2cc(C(=O)Nn3cnnc3)c3ccccc3n2)c1`, the inhibition was 25% (inactive).

As to `COc1ccc2nc(C)cc(SCC(=O)N/N=C/c3ccc(O)c(O)c3)c2c1`, the inhibition was 63%.

`CCOC(=O)C1=C(CS(=O)(=O)c2ccc(F)cc2)NC(=O)NC1c1ccc(O)c(O)c1` (stereo unspecified): the inhibition is 58%.

Regarding `O=C(Nc1ccc(Cl)cc1Cl)Nn1cnnc1`, the inhibition was 48% (inactive).

For `O=C(CSc1nn(-c2ccccc2)c(=S)s1)Nn1cnnc1`, the inhibition is 15% (inactive).

In the case of `COc1cc([N+](=O)[O-])ccc1NC(=S)Nn1cnnc1`, the inhibition is 52%.

Take `O=C(Nn1cnnc1)c1ccccc1-c1ccccc1`: the inhibition is 21% (inactive).

Take `Cc1ccc(NC(=S)Nn2cnnc2)c(C)c1`: the inhibition is 3% (inactive).

Take `Cc1ccc([N+](=O)[O-])cc1-c1[nH]c(-c2ccc(O)c(O)c2)nc1-c1ccccc1`: the inhibition was 83%.

Take `CC(C)n1c(SCC(=O)Nc2nncs2)nnc1-c1ccco1`: the inhibition is 5% (inactive).

Regarding `Oc1ccc(C2=Nn3c(nnc3-c3ccco3)SC2)cc1O`, the inhibition was 52%.

On to `O=c1c(O)c(-c2ccc(O)c(O)c2)oc2cc(O)cc(O)c12`, for which the inhibition was 43% (inactive).

Regarding `Cc1nc2ccccn2c1C(=O)NNC(=O)Nc1ccccc1`, the inhibition is 11% (inactive).

As to `Br/C(C=Nn1cnnc1)=C\c1ccccc1`, the inhibition was 17% (inactive).

In the case of `O=S(=O)(Nn1cnnc1)c1ccccc1`, the inhibition was 10% (inactive).

On to `Oc1ccc(-c2csc(-c3cccnc3)n2)cc1O`, for which the inhibition was 81%.

As to `COc1ccc(Cl)cc1NC(=O)Nn1cnnc1`, the inhibition was 22% (inactive).

On to `O=C(CSc1nnc(-c2ccccc2)o1)Nn1cnnc1`, for which the inhibition was 58%.

In the case of `OC(Cn1cnnc1)c1ccccc1` (stereo unspecified), the inhibition is 19% (inactive).

As for `O=C(Nc1cc(Cl)ccc1Cl)Nn1cnnc1`, the inhibition is 54%.

`O=C(Nc1ccc([N+](=O)[O-])cc1)Nn1cnnc1`: the inhibition is 59%.

In the case of `O=C(Nc1ccccc1Cl)Nn1cnnc1`, the inhibition was 35% (inactive).

For the molecule `Cc1cc(C)cc(C(=O)n2cnnc2N)c1`, the inhibition is 0% (inactive).

For `Cc1cc(OCC(=O)Nn2cnnc2)ccc1Br`, the inhibition is 55%.

As for `CN1CCc2cccc3c2[C@@H]1Cc1ccc(O)c(O)c1-3`, the inhibition was 35% (inactive).

`Cc1cc(=O)[nH]c(SCC(=O)c2ccc(O)c(O)c2)n1`: the inhibition is 0% (inactive).

For `O=C(O)CSc1ncn[nH]1`, the inhibition is 0% (inactive).

Turning to `COC(=O)c1cc(C(=O)Nn2cnnc2)cc([N+](=O)[O-])c1`, the inhibition is 48% (inactive).

On to `O=C(COc1ccccc1C(=O)N/N=C/c1ccc(O)c(O)c1)N/N=C/c1ccc(O)c(O)c1`, for which the inhibition was 76%.

As for `O=c1[nH]c(CSc2ncn[nH]2)nc2ccccc12`, the inhibition was 0% (inactive).

With `Oc1ccc(CCNc2c3ccccc3nc3ccccc23)cc1O`, the inhibition is 52%.

As for `COc1ccc(NC(=O)NNC(=O)CCc2ccc(O)c(O)c2)cc1OC`, the inhibition is 23% (inactive).

In the case of `O=C(O)c1cn[nH]c1-n1cnnn1`, the inhibition is 2% (inactive).

On to `Oc1ccc(-c2cn3ccccc3n2)cc1O`, for which the inhibition is 42% (inactive).

`CC1(C)CC2(CC(c3ccccc3F)c3ccc(O)c(O)c3O2)NC(=S)N1` (stereo unspecified): the inhibition is 50%.

In the case of `Oc1cc(O)c2c(c1)O[C@H](c1ccc(O)c(O)c1)[C@H](O)C2`, the inhibition was 49% (inactive).

`CN1C(=O)N(c2cccc3ccccc23)C(n2cncn2)C1(C)C` (stereo unspecified): the inhibition is 5% (inactive).

With `COc1cccc2c(SCC(=O)N/N=C/c3ccc(O)c(O)c3)cc(C)nc12`, the inhibition was 51%.

Regarding `Cc1cc(C)n2c(=S)[nH]nc2n1`, the inhibition was 30% (inactive).

As to `COc1cc([N+](=O)[O-])ccc1NC(=O)Nn1cnnc1`, the inhibition was 4% (inactive).

`CC1=NNC(=O)/C1=C\c1cn(-c2ccccc2)nc1-c1ccc(F)cc1`: the inhibition was 9% (inactive).

Turning to `O=C(Nc1cccc(Cl)c1Cl)Nn1cnnc1`, the inhibition is 29% (inactive).

Turning to `Cc1ccc(Cl)cc1NC(=S)Nn1cnnc1`, the inhibition was 17% (inactive).

In the case of `Cc1nc(-c2ccc(O)c(O)c2)cs1`, the inhibition is 74%.

For the molecule `O=C(Nn1cnnc1)c1csc2ccccc12`, the inhibition is 22% (inactive).

With `CC1(C)CC(=O)c2c(oc3cc(O)c(O)cc23)C1`, the inhibition is 29% (inactive).

For `O=[N+]([O-])c1cc([N+](=O)[O-])c2cccnc2c1Oc1ccccc1O`, the inhibition is 16% (inactive).

Take `COC(=O)CN(n1cnnc1)S(=O)(=O)c1ccccc1Cl`: the inhibition is 26% (inactive).

On to `CCc1ccccc1NC(=S)Nn1cnnc1`, for which the inhibition is 6% (inactive).

Consider `CS(=O)(=O)c1ccc2c(c1)sc1nc(=O)c(/C=C3/C=CC(=O)C(O)=C3)c(N)n12`, for which the inhibition was 55%.

For `Cc1ccc(-n2c(O)c(/C=N/n3cnnc3)c3ccccc3c2=O)cc1`, the inhibition was 18% (inactive).

For the molecule `COC(=O)CN(n1cnnc1)S(=O)(=O)c1ccccc1`, the inhibition was 0% (inactive).

Turning to `O=C(CSc1nc2ccccc2c(=O)[nH]1)c1ccc(O)c(O)c1`, the inhibition was 10% (inactive).

`O=C(CSc1ncn[nH]1)OCN1C(=O)c2ccccc2C1=O`: the inhibition was 0% (inactive).

As to `O=C(Nc1ccc(Br)cc1Cl)Nn1cnnc1`, the inhibition is 71%.
